The nature of series [1]: Antiproliferative activity against human MCF7 cells after 48 hrs by MTT assay. Type of series: functional, cell-based. As to conditions: for IC50: Homo sapiens, MCF7, 48 h. An outline of the steps: (§1)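 5000 cells seeded per well in RPMI complete medium; next day medium replaced with medium containing a range of compound concentrations, with a no-drug control and 17-AAG as reference. After 48 h at 37 °C, 5% CO2, MTT (4 mg/mL solution) added for 3 h. Formazan dissolved in DMSO, absorbance read at 540 nm. Triplicate determinations; mean SD from dose-response curves of three independent experiments.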
For orientation: Tetrazolium assays rely on reduction of a dye to a coloured formazan, in cell work by metabolically active cells.

Series [2] is described as follows: Antiproliferative activity against human A549 cells after 48 hrs by MTT assay. It counts as functional, cell-based. As to conditions: for IC50: Homo sapiens, A549, 48 h. An outline of the steps:
as §1

The nature of series [3]: Antiproliferative activity against human DU145 cells after 48 hrs by MTT assay. As to conditions: for IC50: Homo sapiens, DU-145, 48 h. It counts as functional, cell-based, DU-145. An outline of the steps:
as §1

The target in series [4] is T1, Heat shock protein HSP90 (Homo sapiens) (UniProt P07900+P08238). The experiment in a line: Inhibition of HSP90 in human MCF7 cells assessed as decrease in Her2 protein expression at 50 uM after 24 hrs by Western blot method relative to control. It counts as cell-based. An outline of the steps: (§2)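 MCF-7 cells seeded at 10⁶ per 25 cm² flask and treated 24 h with 50 µM compound; DMSO vehicle control, 0.5 μM 17-AAG reference. Lysis in Tris-HCl pH 7.4 buffer with protease/phosphatase inhibitors. 50 µg protein resolved on 10% SDS-PAGE, transferred to PVDF, blocked 2 h in 5% skim milk/TBST at 4 °C. Probed 2 h with rabbit anti-Her-2 and anti-Hsp-70 (1:3000); β-tubulin also blotted.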
Background: A western blot detects proteins with antibodies after separation by electrophoresis.

The target of series [5] is T1, Heat shock protein HSP90 (Homo sapiens). The experiment in a line: Inhibition of HSP90 in human MCF7 cells assessed as induction of HSP70 protein expression at 50 uM after 24 hrs by Western blot method relative to control. It counts as cell-based. An outline of the steps: as §2
Series [6] is described as follows: Effect on beta-tubulin protein expression in human MCF7 cells at 50 uM after 24 hrs by Western blot method. As to conditions: mcf7, 24 h. Type of series: cell-based. An outline of the steps:
as §2

These results are taken from ChEMBL document CHEMBL3875225, “Design, synthesis and biological evaluation of 7-(aryl)-2,3-dihydro-[1,4]dioxino[2,3-g]quinoline derivatives as potential Hsp90 inhibitors and anticancer agents” (Bioorg Med Chem, 2017).

Active and inactive are the calls of the source. No cut-off for these calls is given here.

Regarding `COc1ccc(-c2cc(CO)c3cc4c(cc3n2)OCCO4)cc1OC`, the IC50 in series [1] is 6.7 µM; in series [2], 82.1 µM; in series [3], 11.5 µM. Also, the inhibition in series [4] is greater than 50%. In addition, the inhibition entry in series [5] is “Active”. Besides, the Activity entry in series [6] is given as “Non-Toxic”.
Regarding `COc1cc(-c2cc(C(=O)O)c3cc4c(cc3n2)OCCO4)cc(OC)c1OC`, the IC50 in series [1], in series [2] and in series [3] was greater than 100 µM throughout.
Take `Cc1ccc(-c2cc(C(=O)O)c3cc4c(cc3n2)OCCO4)cc1`: the IC50 in series [1], in series [2] and in series [3] was greater than 100 µM in each case.
For the compound `O=C(O)c1cc(-c2ccccc2)nc2cc3c(cc12)OCCO3`, the IC50 in series [1], in series [2] and in series [3] was greater than 100 µM in each case.
As for `COc1cc(/C=N/c2ccc3c(c2)OCCO3)ccc1O`, the Activity in series [1], in series [2] and in series [3] was greater than 100 µM in each case.
On to `COc1cc(-c2cc(C(=O)O)c3cc4c(cc3n2)OCCO4)ccc1O`, for which the IC50 in series [1], in series [2] and in series [3] was greater than 100 µM in each case.
As for `Oc1ccc(/C=N/c2ccc3c(c2)OCCO3)cc1`, the Activity in series [1], in series [2] and in series [3] was greater than 100 µM throughout.
Take `O=C(O)c1cc(-c2ccc(O)cc2)nc2cc3c(cc12)OCCO3`: the half-maximal inhibitory concentration (IC50) in series [1], in series [2] and in series [3] was greater than 100 µM each time.
Turning to `COc1ccc(-c2cc(C(=O)O)c3cc4c(cc3n2)OCCO4)cc1`, the IC50 in series [1], in series [2] and in series [3] was greater than 100 µM in each case.
For `COc1cc(-c2cc(CO)c3cc4c(cc3n2)OCCO4)ccc1O`, the IC50 in series [1] was found to be 25.7 µM; in series [2], 87.8 µM; in series [3] it was 86.8 µM. Further, the inhibition in series [4] was greater than 50%. In addition, the inhibition result in series [5] was “Active”. The Activity result in series [6] is “Non-Toxic”.
For the compound `CC(=O)Nc1ccc(-c2cc(C(=O)O)c3cc4c(cc3n2)OCCO4)cc1`, the IC50 in series [1], in series [2] and in series [3] was greater than 100 µM throughout.
On to `COc1cc(-c2cc(CO)c3cc4c(cc3n2)OCCO4)cc(OC)c1OC`, for which the results for the IC50 in series [1], in series [2] and in series [3] were 4.53 µM, 46.9 µM and 64.2 µM, respectively. Moreover, the inhibition in series [4] is greater than 50%. In series [5], the inhibition entry was “Active”. For the same compound, the Activity result in series [6] was “Non-Toxic”.
Regarding `COc1ccc(-c2cc(CO)c3cc4c(cc3n2)OCCO4)cc1O`, the IC50 in series [1] is 40 µM; in series [2] it was 94.2 µM; in series [3], 89.7 µM. For the same compound, the inhibition in series [4] was greater than 50%. In addition, the inhibition result in series [5] was “Active”. Besides, in series [6], the Activity entry was “Non-Toxic”.
On to `COc1ccc(/C=N/c2ccc3c(c2)OCCO3)cc1OC`, for which the Activity in series [1], in series [2] and in series [3] was greater than 100 µM in each case.
Regarding `COc1ccc(-c2cc(CO)c3cc4c(cc3n2)OCCO4)cc1`, the IC50 is 24 µM in series [1], greater than 100 µM in series [2] and 21.4 µM in series [3]. In addition, the inhibition in series [4] is greater than 50%. Further, the inhibition entry in series [5] was “Active”. Also, the Activity result in series [6] was “Non-Toxic”.
Turning to `COc1cc(/C=N/c2ccc3c(c2)OCCO3)cc(OC)c1OC`, the Activity in series [1], in series [2] and in series [3] was greater than 100 µM in each case.
`C=CCNC1=C2C[C@@H](C)C[C@H](OC)[C@H](O)[C@@H](C)/C=C(\C)[C@H](OC(N)=O)[C@@H](OC)/C=C\C=C(/C)C(=O)NC(=CC1=O)C2=O` [TANESPIMYCIN]: the results for the IC50 in series [1], in series [2] and in series [3] were 0.192 µM, 0.286 µM and 0.282 µM, respectively.
With `OCc1cc(-c2ccccc2)nc2cc3c(cc12)OCCO3`, the IC50 in series [1] was 22.7 µM; in series [2], greater than 100 µM; in series [3], 86.1 µM. In series [4], the inhibition is greater than 50%. The inhibition result in series [5] is “Active”. The Activity entry in series [6] was “Non-Toxic”.
`COc1ccc(-c2cc(C(=O)O)c3cc4c(cc3n2)OCCO4)cc1O`: the IC50 in series [1], in series [2] and in series [3] was greater than 100 µM throughout.
Consider `O=C(O)c1cc(-c2cccc(O)c2)nc2cc3c(cc12)OCCO3`, for which the IC50 in series [1], in series [2] and in series [3] was greater than 100 µM each time.
`COc1ccc(-c2cc(C(=O)O)c3cc4c(cc3n2)OCCO4)cc1OC`: the IC50 in series [1], in series [2] and in series [3] was greater than 100 µM throughout.

As a reminder, the IC50 is the concentration that gives 50% inhibition. A lower IC50 goes with higher potency. In general, inhibition refers to the drop in the measured response relative to a control, in per cent.
